The source made the active and inactive calls. The calls are words filed in the database; no cut-off is given here.
Key:
[1] = molecular target: T1, Thermolysin (Bacillus thermoproteolyticus) (UniProt P00800); test: Binding affinity to Bacillus thermoproteolyticus thermolysin using cacodylate buffer by ITC
T1 sequence (whole entry): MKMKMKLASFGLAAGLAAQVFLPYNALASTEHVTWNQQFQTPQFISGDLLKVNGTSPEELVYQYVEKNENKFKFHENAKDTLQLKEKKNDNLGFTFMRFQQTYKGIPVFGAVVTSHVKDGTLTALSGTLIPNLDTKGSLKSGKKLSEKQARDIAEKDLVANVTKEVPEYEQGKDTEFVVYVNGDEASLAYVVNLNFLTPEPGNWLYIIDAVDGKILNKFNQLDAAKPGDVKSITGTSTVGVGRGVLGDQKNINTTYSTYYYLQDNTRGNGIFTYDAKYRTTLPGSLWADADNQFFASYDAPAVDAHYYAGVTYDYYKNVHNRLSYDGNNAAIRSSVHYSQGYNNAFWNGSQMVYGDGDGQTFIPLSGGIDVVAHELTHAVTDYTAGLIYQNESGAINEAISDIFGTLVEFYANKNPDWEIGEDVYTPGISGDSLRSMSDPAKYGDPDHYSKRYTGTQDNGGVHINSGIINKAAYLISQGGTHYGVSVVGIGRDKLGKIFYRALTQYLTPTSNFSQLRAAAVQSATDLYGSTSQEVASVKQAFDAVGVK
Summary of the method: (§1)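 Freeze-dried thermolysin was dissolved just before each run in 20 mM buffer (HEPES, PIPES or sodium cacodylate, as in the line), 2 mM CaCl2 and 500 mM NaSCN, pH 7.5. ITC ran at 298 K with 10–15 injections, using either 250 μM protein with 3–3.5 mM ligand or 48 μM protein with 1 mM ligand. Ligand concentrations were corrected for qNMR purity. Each titration was run at least in duplicate.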

[2] = molecular target: T1, Thermolysin (Bacillus thermoproteolyticus); test: Binding affinity to Bacillus thermoproteolyticus thermolysin using HEPES buffer by ITC; summary of the method: as §1
[3] = molecular target: T1, Thermolysin (Bacillus thermoproteolyticus); test: Binding affinity to Bacillus thermoproteolyticus thermolysin using PIPES buffer by ITC; summary of the method: as §1

Row | Structure (SMILES) | Activity [1] | Activity [2] | Activity [3]
1 | CCC[C@H](NC(=O)[C@H](CC(C)C)NP(=O)(O)CNC(=O)OCc1ccccc1)C(=O)O | Active | Active | Active
2 | CC(C)C[C@H](NP(=O)(O)CNC(=O)OCc1ccccc1)C(=O)N[C@@H](CCN)C(=O)O | Active | Active | Active
3 | CC(C)C[C@H](NP(=O)(O)CNC(=O)OCc1ccccc1)C(=O)N[C@@H](CN)C(=O)O | Active | Active | Active
4 | CCNC(=O)[C@H](CC(C)C)NP(=O)(O)CNC(=O)OCc1ccccc1 | Active | Active | Active
5 | CC(C)C[C@H](NP(=O)(O)CNC(=O)OCc1ccccc1)C(=O)NCCN | Active | Active | Active

More lines, now with the values ahead:

Row | Activity [1] | Activity [2] | Activity [3] | Structure (SMILES)
6 | Active | Active | Active | CC[C@H](NC(=O)[C@H](CC(C)C)NP(=O)(O)CNC(=O)OCc1ccccc1)C(=O)O
7 | Active | Active | Active | CC(C)C[C@H](NP(=O)(O)CNC(=O)OCc1ccccc1)C(=O)N[C@@H](CCCN)C(=O)O
8 | Active | Active | Active | CCCNC(=O)[C@H](CC(C)C)NP(=O)(O)CNC(=O)OCc1ccccc1
9 | Active | Active | Active | CC(C)C[C@H](NP(=O)(O)CNC(=O)OCc1ccccc1)C(=O)NCCCN
10 | Active | Active | Active | CC(C)C[C@H](NP(=O)(O)CNC(=O)OCc1ccccc1)C(=O)N[C@@H](CCCCN)C(=O)O
11 | Active | Active | Active | CC(C)C[C@H](NP(=O)(O)CNC(=O)OCc1ccccc1)C(=O)NCN
12 | Active | Active | Active | CC(C)C[C@H](NP(=O)(O)CNC(=O)OCc1ccccc1)C(=O)NCCCCN

— ChEMBL document CHEMBL4014352, “Paying the Price of Desolvation in Solvent-Exposed Protein Pockets: Impact of Distal Solubilizing Groups on Affinity and Binding Thermodynamics in a Series of Thermolysin Inhibitors” (J Med Chem, 2017)
